# Screening results as filed in PubChem BioAssay.
# Only a selection was taken, and hits are over-represented in it overall.
# Jurkat NFkB inh – inhibitors of induced NF-kB luciferase reporter, primary screen, TCR NF-kB activation inhibitor project, cell-based, luminescence, uHTS | 330,000 tested, 0.53% active | Jurkat, PMA/ionomycin-induced NF-kB luciferase reporter | AID 435003, 2010 | inhibition, % at 4 µM; in the data active = inhibition above about 50%
# 697 NFkB inh – inhibitors of PMA/ionomycin-induced NF-kB reporter, 697 cells, primary screen, B-cell NF-kB inhibitor project, cell-based, luminescence, uHTS | 697 B-cell NF-kB luciferase reporter, 16 h | inhibition, % at 4 µM | 330,000 tested, 0.33% active; in the data active = inhibition above about 35%
# CHOP UPR activ – activators of apoptotic CHOP UPR arm, primary screen, cell-based, CHO-CHOP luciferase reporter, luminescence, uHTS; UPR activation; percent of tunicamycin response over DMSO baseline; activation, % at 10 µM; 330,000 tested, 0.34% active;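 active = at 10 µM dose, activation of 40% or more, normalized to positive control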;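 also: 100% = tunicamycin at 10 µg/mL and 0% = DMSO alone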
#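 Assay system: CHO-CHOP cells, stable luciferase reporter of PERK-eIF2a-CHOP signalling / Buffer or medium: F12 plus 10% serum / Compound dosing: one dose, 10 µM in 0.5% DMSO / Times: 6 h compound treatment, 37 °C / Technique: luciferase luminescence / Read-out: % reporter activation, DMSO baseline versus tunicamycin full activation / Benchmarks: tunicamycin and DMSO controls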
# UPR XBP1 act – activators of adaptive XBP1 UPR arm, primary screen, cell-based, CHO-XBP1 luciferase reporter, luminescence, uHTS; IRE1-XBP1 UPR activation; percent of tunicamycin response, DMSO as zero; activation, % at 20 µM; 330,000 tested, 0.33% active;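 active = versus positive control, 20 µM dose yields 30% or more activation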;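 also: 100% = tunicamycin at 10 µg/mL and 0% = DMSO only wells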
#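 Test system: CHO-XBP1 luciferase reporter cells | Buffer or medium: Serum-containing F12 medium, 10% FBS | Schedule: 6 h compound exposure at 37 °C, 5% CO2 | Detection: Steady-Glo luciferase glow luminescence, 10 min after reagent addition | Read-out basis: Activation, % of tunicamycin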
# CHOP inhibitor – inhibitors of CHOP promoter induction, primary screen, cell-based, unfolded protein response, luciferase reporter; CHO-K1 CHOP-promoter luciferase, tunicamycin-induced, 15-18 h; 220,000 tested, 3.8% active; inhibition, % at 10 µM;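 active = compounds that reduced the stress-induced luciferase reporter signal by more than about 70% of percent inhibition, limit read from the data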;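 also: 0% = tunicamycin plus vehicle and 100% = wells without tunicamycin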
# * hit, by the source's call; x = no result shown.
SMILES,Jurkat NFkB inh,697 NFkB inh,CHOP UPR activ,UPR XBP1 act,CHOP inhibitor
CCSc1nnc(NC(=O)c2cc(C)oc2C)s1,-79,-125,4,2,78*
CC(=O)Nc1sc(N/N=C\c2cccc(Cl)c2)nc1-c1cccs1,8,16,3,0,96*
O=C(O)CCC(=O)N1CCN(c2ncccn2)CC1,-1,-6,1,-1,4
Cn1cnnc1SC(C(=O)Nc1ccc(F)cc1)c1ccccc1 (centres undefined),-10,22,-2,-5,24
CC(/C=N/n1c(-c2ccc(Cl)cc2)n[nH]c1=S)=C\c1ccco1,8,-7,0,2,95*
Nc1ccccc1Nc1cc(-c2ccccc2)nn1-c1cccc(Cl)c1,-8,-41,2,-1,90*
c1ccc(-c2nc(-c3cccs3)[nH]c2-c2ccccc2)cc1,4,4,2,-1,74*
COc1cccc(C(=O)Nc2nc(-c3ccc(S(=O)(=O)N4CCOCC4)cc3)cs2)c1,10,2,2,-4,84*
CS(=O)(=O)c1ccc(C(=O)OCc2nnc(-c3ccccc3)o2)cc1[N+](=O)[O-],x,x,x,x,88*
CN(C)c1ccc(NC2=C(Cl)C(=O)c3ccccc3C2=O)cc1,-78,-112,26,0,95*
O=C(c1ccc(Cn2ccc([N+](=O)[O-])n2)cc1)N1CCN(Cc2ccccc2)CC1,2,-6,0,-4,18
Cc1ccc(S(=O)(=O)N2CCc3c2cc([N+](=O)[O-])cc3[N+](=O)[O-])cc1,-9,-18,4,7,x
Cc1ccc(CNS(=O)(=O)c2c(C(=O)N3CCCCC3)c(C)n(C)c2C)o1,-2,11,0,1,x
Clc1ccccc1/C=N/Nc1cc(N2CCOCC2)ncn1,-60,-102,5,1,x
COc1ccc(-n2ncc3c2CC(C)(C)CC3NC(=O)C2=CC(=O)CC(C)(C)O2)cc1 (centres undefined),8,-4,-1,-3,x
CCCCNC(=O)C1CCC(CNc2nc(=S)[nH]c3ccccc23)CC1 (centres undefined),5,18,3,0,23
CC(=O)c1cccc(NC(=O)c2cc(-c3ccncc3)nc3ccccc23)c1,5,6,1,-1,x
Cc1cccc(C(=O)N[C@H](C(=O)Nc2cc(S(=O)(=O)N3CCCCC3)ccc2C)C(C)C)c1,8,-4,2,-4,17
CCOC(=O)C(=CNc1ccc2c(c1)nnn2-c1ccc(Cl)cc1)C(=O)OCC,-6,-31,4,-2,79*
Cc1cccc(C)c1OCc1nnc(NC(=O)CSc2ccc(Cl)cc2)s1,3,16,2,0,83*
COc1ccc(C)cc1N(CC(=O)N1CCCCCC1)S(=O)(=O)c1ccccc1,-17,4,0,2,x
COc1ccc(Oc2nc(-c3ccccc3)ncc2S(=O)(=O)c2ccccc2)cc1,4,-17,-1,-2,73*
COc1ccc(N=Nc2cnc(C)nc2-c2ccccc2)cc1,-9,9,0,0,73*
CC(C)Oc1ccc(C(=O)Nc2ccc(N3CCCC3)cc2)cc1,-1,-6,-2,-2,73*
Cc1ccccc1CN(C)CC(=O)Nc1c(C)cccc1C(C)C,-1,6,-2,-4,29
SMILES,Jurkat NFkB inh,697 NFkB inh,CHOP UPR activ,UPR XBP1 act,CHOP inhibitor
O=C(CN1CCN(S(=O)(=O)c2ccc(F)cc2)CC1)c1ccc(O)c(O)c1,-6,-24,10,27,-2
CCOC(=O)c1c(CSc2ccc(C)cc2)oc2ccc(O)cc12,6,-14,1,4,107*
Cc1occc(=O)c1OC(=O)Nc1ccccc1,-4,2,2,1,4
Cc1cc(C(=O)NC(C)c2ccc3c(c2)OCO3)cs1 (centres undefined),-14,-1,0,1,74*
O=C(OCc1nnc(-c2ccccc2)o1)c1ccc2c(c1)OCCO2,-13,-6,1,0,76*
O=c1[nH]c(C2CCCN(S(=O)(=O)c3ccc(F)cc3)C2)nc2c1nnn2Cc1ccccc1 (centres undefined),2,10,2,1,90*
CC(NC(=O)COC(=O)c1cn(-c2ccccc2)nc1-c1cccs1)c1ccccc1 (centres undefined),3,11,3,0,90*
CN(C)S(=O)(=O)c1cccc(CSc2cccc[n+]2[O-])c1,-4,31,-3,-1,0
Cc1ccc2c(c1)sc1nc(=O)n(-c3ccc(Cl)cc3)c(=O)n12,-35,-10,3,9,80*
COc1cc2c(cc1NC(=O)COC(=O)c1ccc(C(C)(C)C)cc1)oc1ccccc12,-28,-17,1,20,78*
S=c1[nH]nc(C2CCCCC2)n1/N=C/c1ccccc1,-14,-10,-1,1,x
COc1ccc(S(=O)(=O)N(CCc2ccccc2)CC(=O)N/N=C/c2ccc3c(c2)OCO3)cc1,2,17,1,0,33
O=C(CCN1C(=O)/C(=C/C=C/c2ccccc2)SC1=S)Nc1ccccn1,0,5,9,9,85*
COC(=O)c1c(-c2ccc(C)cc2)csc1NC(=S)NC(=O)c1ccc(F)cc1,-6,-24,-2,-4,-8
CCCCOc1ccc(Br)cc1CSC(=N)N,x,x,x,x,76*
Cc1ccc(C(=O)O/N=C(\N)c2ccc(Br)cc2)cc1,-40,-93,4,-3,72*
Cn1c(CS/C(N)=N/N=C/c2ccccc2)c(Br)c(=O)n1-c1ccccc1,-38,10,6,1,14
COc1cc(/C=C(/C#N)c2nc3ccccc3[nH]2)ccc1OCc1ccc(C(=O)O)o1,-5,6,-1,-3,-9
CC1CN(C(=O)COC(=O)CSc2ccc([N+](=O)[O-])cc2)CC(C)O1 (centres undefined),18,-6,3,-1,x
Cc1ccc(-c2nn(-c3ccccc3)cc2/C=N/n2c(-c3ccncc3)n[nH]c2=S)cc1,-12,5,6,3,89*
Cc1ccc(Cn2ncc3c(N4CCN(Cc5ccc(Cl)cc5)CC4)ncnc32)cc1,48,-10,-1,-4,79*
CCC(=O)n1nc(-c2cccnc2)nc1NCc1ccccc1,x,x,x,x,13
CC(=O)Nc1ccc(S(=O)(=O)NCCC(=O)OC(C)C(=O)NC2(C#N)CCCCC2)cc1 (centres undefined),-7,17,3,1,x
